Laboratory results reported in ChEMBL document CHEMBL1152759, “Design, synthesis, and biological evaluation of novel quinoline derivatives as HIV-1 Tat-TAR interaction inhibitors” (Bioorg Med Chem, 2009).

Columns and labels:
[1] = tested on: Simian immunodeficiency virus; assay: Antiviral activity against SIV in human CEM cells assessed as protection against virus-induced cytopathogenicity; format: functional, organism-based; settings: CCRF-CEM
How it was run: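 SIV syncytium assay: CEM174 cells at 2 × 10^5 cells/ml infected with 100 TCID50 SIV per well, given dilutions of compound; 5 days at 37 °C, 5% CO2, humidified air. Giant (syncytium) cell formation scored microscopically. EC50 = concentration protecting cells from SIV cytopathogenicity by 50%.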

[2] = Selectivity index, ratio of TC50 for human CEM cells to EC50 for SIV in human CEM cells
Nucleic Acid = assay: Inhibition of HIV1 Tat-TAR RNA interaction-mediated transactivation in human 293T cells assessed as CAT gene expression at 30 uM after 24 hrs by ELISA; values are per cent of control; settings: Human immunodeficiency virus 1
[3] = Cytotoxicity against human CEM cells; format: cell-based; settings: CEM (CCRF-CEM) cells, read-out: TC50 (the source's name)
How it was run: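 Uninfected CEM cells exposed to compound dilutions; TC50 is the concentration giving 50% inhibition of cell proliferation.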

Row | Structure (SMILES) | EC50 [1] [µM] | Ratio [2] | level, % of control (Nucleic Acid) [%] | CC50 [3] [µM]
1 | COC(=O)[C@H](CO)NC(=O)c1cnc2ccccc2c1Cl | 1.1 | >90 | 59.6 | > 100
2 | O=C(NCCCO)c1cnc2ccccc2c1Cl | 6.6 | >15 | – | > 100
3 | COC(=O)[C@H](Cc1ccccc1)NC(=O)c1cnc2ccccc2c1Cl | 7.9 | >13 | – | > 100
4 | COC(=O)[C@@H](NC(=O)c1cnc2ccccc2c1Cl)[C@@H](C)O | 7 | >14 | 82.4 | > 100
5 | COC(=O)[C@H](CO)NC(=O)c1cnc2c(F)cc(F)cc2c1Cl | 8.8 | >11 | – | > 100
6 | COC(=O)[C@@H](NC(=O)c1cnc2cc(C)ccc2c1Cl)[C@@H](C)O | 13 | >14 | 92.7 | > 100
7 | COC(=O)[C@H](CO)NC(=O)c1cnc2c(Cl)cccc2c1Cl | 6.7 | >15 | – | > 100
8 | CCOC(=O)[C@H](CO)NC(=O)c1cnc2ccccc2c1Cl | 4.7 | >21 | – | > 100
9 | C[C@@H](CO)NC(=O)c1cnc2ccccc2c1Cl | 7 | >14 | – | > 100
10 | COC(=O)C[C@H](NC(=O)c1cnc2ccccc2c1Cl)C(=O)OC | – | – | 58.7 | –
11 | O=C(NCCO)c1c[nH]c2ccccc2c1=O | 3.7 | >27 | – | > 100
12 | COC(=O)[C@H](CO)NC(=O)c1cnc2ccc(F)cc2c1Cl | 5.8 | >17 | – | > 100
13 | COC(=O)[C@@H](NC(=O)c1cnc2ccccc2c1Cl)C(C)C | 5.6 | 3.1 | – | 17.6
14 | O=C(NCCO)c1cn(Cc2ccc(F)cc2)c2ccccc2c1=O | 6.9 | >14 | – | > 100
15 | CC[C@H](C)[C@H](NC(=O)c1cnc2ccccc2c1Cl)C(=O)OC | 1.3 | 17 | – | 23.3
16 | COC(=O)[C@H](C)NC(=O)c1cnc2ccccc2c1Cl | 5.7 | 14 | – | 81.3
17 | COC(=O)[C@H](CO)NC(=O)c1cnc2cc(Cl)ccc2c1Cl | 8.2 | >12 | – | > 100

Row | Structure (SMILES) | EC50 [1] [µM] | Ratio [2] | level, % of control (Nucleic Acid) [%] | CC50 [3] [µM]
18 | O=C(NCCO)c1cn(CCO)c2ccccc2c1=O | 7.3 | >13 | – | > 100
19 | O=C(NCCO)c1cnc2ccccc2c1Cl | 2.7 | >37 | – | > 100
20 | O=C(N[C@H](CO)Cc1ccccc1)c1cnc2ccccc2c1Cl | 4 | >25 | – | > 100
21 | COC(=O)[C@H](CC(C)C)NC(=O)c1cnc2ccccc2c1Cl | 9.4 | 5.2 | – | 49.1
22 | CC(C)C[C@@H](CO)NC(=O)c1cnc2ccccc2c1Cl | 7.9 | >12 | 71.9 | > 100
23 | COC(=O)[C@H](CO)NC(=O)c1cnc2ccc(C)cc2c1Cl | 11.6 | >8.6 | – | > 100
24 | COC(=O)[C@H](Cc1c[nH]c2ccccc12)NC(=O)c1cnc2ccccc2c1Cl | 10 | >19 | – | > 100
25 | Cn1cc(C(=O)NCCO)c(=O)c2ccccc21 | 8.7 | >11 | 44.2 | > 100
26 | COC(=O)[C@H](CO)NC(=O)c1cnc2cc(C)ccc2c1Cl | 4.7 | 13 | 53.3 | 59.6
27 | COC(=O)[C@H](CO)NC(=O)c1cnc2c(C)cccc2c1Cl | 2.8 | >36 | – | > 100
28 | O=C(NCCO)c1c[nH]c2ccc(Oc3ccccc3)cc2c1=O | 4.9 | >20 | – | > 100
29 | O=C(NCCO)c1c[nH]c2ccc(Cl)cc2c1=O | 5.1 | >19 | – | > 100
30 | COC(=O)CNC(=O)c1cnc2ccccc2c1Cl | 5.4 | >18 | 79 | > 100
31 | COC(=O)[C@H](CSC)NC(=O)c1cnc2ccccc2c1Cl | 2.9 | 22 | – | 68.4
32 | O=C(NCCO)c1cn(Cc2ccccc2)c2ccccc2c1=O | 6 | >16 | 63.9 | > 100
33 | COC(=O)[C@H](CO)NC(=O)c1cnc2ccc(Cl)cc2c1Cl | 12 | >8.3 | – | > 100
